Reference: publication PMC4428392 (Anti-Cancer Agents in Medicinal Chemistry, 2014)
Several values for one entry are separate records, joined by “and”; a condition that tells them apart may be missing. Equal entries are not always repeated. Where two headings read alike, the source gives them in different places.

Experiments:
MCF-7 = assay: MTT cytotoxicity assay in normoxia and hypoxia, MCF-7; type: cell-based, Human
Outline: (§1)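 MCF-7 and HCT-116 were grown in DMEM; NCI-H460 in RPMI 1640 plus 10 mM HEPES; all media had 10% FBS, pyruvate and 1.5 g/L bicarbonate. Cells were seeded at 20000/well and grown 24 h at 20% O2, 5% CO2, 37 °C. Serial compound concentrations were then given for 24 h in normoxia, or for 6 h hypoxia (3% O2) followed by 18 h normoxia. MTT was read at 545 nm. IC50 came from linear regression of % inhibition versus log concentration, and HCR = IC50 normoxia/IC50 hypoxia.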

NCI-H460 = assay: MTT cytotoxicity assay in normoxia and hypoxia, NCI-H460; type: cell-based, Human; details: Homo sapiens
Outline: as §1

HCT-116 = assay: MTT cytotoxicity assay in normoxia and hypoxia, HCT-116; type: cell-based, Human; details: for IC50: Homo sapiens
Outline: as §1

[1] = Partition coefficient octanol/aqueous buffer pH 7.4 by HPLC; type: physicochemical; details: octanol/phosphate buffer pH 7.4, HPLC
Outline: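 Octanol/phosphate buffer (pH 7.4) distribution was determined by HPLC at the compound retention time. Conditions: RP-18E column (4.6 × 150 mm, 5 µm) at 25 °C; isocratic water:acetonitrile 70:30 with 0.7% acetic acid at 0.5 mL/min; UV detection at 285 nm. Samples were dissolved in DMSO or methanol.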

HCT-116 cells [2] = assay: Cell cycle assay by flow cytometry; type: cell-based, Human; details: 24 h
HCT-116 cells [3] = assay: ROS analysis by flow cytometry; type: cell-based, Human
Outline: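 HCT-116 cells were treated with test compound at 15 or 30 µM in normoxia or hypoxia (24 h per methods; legend states 18 h). They were stained with CM-H2DCFDA for 45 min, collected, and analysed on a FACSCalibur flow cytometer. Fluorescence was normalised to solvent control; mean ± SEM, n=3.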

[4] = test system: caspase 3/7 in HCT-116 cells; assay: Caspase 3/7 activity; type: cell-based, Human; details: 30 µM, 24 h
Outline: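 HCT-116 cells were exposed to test compound at 30 µM for 24 h in normoxia or hypoxia. Cells were harvested, washed in PBS, centrifuged (350 g, 5 min) and stained with a FAM-FLICA caspase-3/7 inhibitor kit. Active caspase 3/7 was measured by flow cytometry. Data are mean ± SEM, n=3, compared with solvent control by one-way ANOVA with Tukey post hoc test.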

γ-H2AX in HCT-116 cells = assay: Level of γ-H2AX by flow cytometry; type: cell-based, Human; details: 30 µM, 24 h
[5] = test system: cleaved PARP in HCT-116 cells; assay: Level of cleaved PARP by flow cytometry; type: cell-based, Human; details: HCT-116, hypoxia, 30 µM, 24 h
[6] = test system: γ-H2AX and cleaved PARP in HCT-116 cells; assay: Dual-parameter γ-H2AX and cleaved PARP flow cytometry; type: cell-based, Human; details: 30 µM, 24 h

Log P7.4 [1]: -0.42
Structure (SMILES): Nc1n[n+]([O-])c2ccccc2[n+]1[O-] [TPZ, 3-amino-1,2,4-benzotriazine-1,4-dioxide, reference compound]
HCR = IC50 (aerobic)/IC50 (hypoxia) (MCF-7): 6.3
IC50 (NCI-H460; NCI-H460, 24 h, read-out: Cytotoxicity (IC50) NCI-H460 N): 85 ± 9.7 µM
IC50 (NCI-H460; NCI-H460, read-out: Cytotoxicity (IC50) NCI-H460 H): 32.9 ± 2.1 µM
HCR = hypoxic cytotoxicity ratio IC50 (aerobic)/IC50 (hypoxic) (HCT-116; HCT-116): 2.6
IC50 (HCT-116; HCT-116, 24 h, read-out: Cytotoxicity (IC50) HCT-116 N): 89.1 ± 14.5 µM
IC50 (HCT-116; HCT-116, read-out: Cytotoxicity (IC50) HCT-116 H): 34.8 ± 8.3 µM
IC50 (HCT-116; HCT-116, read-out: Cytotoxicity (IC50), cell kill under hypoxia): 34.8 µM
G1 (%) (HCT-116 cells [2]; HCT-116, hypoxia, 15 µM): 22.5±9.4%
G2/M (%) (HCT-116 cells [2]; HCT-116, hypoxia, 15 µM): 35.2% and 35.2±4.9%
S (%) (HCT-116 cells [2]; HCT-116, hypoxia, 15 µM): 34.7±6.0%
Sub-G1 (%) (HCT-116 cells [2]; HCT-116, hypoxia, 15 µM): 7.3% and 7.3±2.7%
G1 (%) (HCT-116 cells [2]; HCT-116, hypoxia, 30 µM): 26.3±5.5%
G2/M (%) (HCT-116 cells [2]; HCT-116, hypoxia, 30 µM): 27.3% and 27.3±1.3%
S (%) (HCT-116 cells [2]; HCT-116, hypoxia, 30 µM): 29.6±4.7%
Sub-G1 (%) (HCT-116 cells [2]; HCT-116, hypoxia, 30 µM): 16.5% and 16.5±1.2%
G1 (%) (HCT-116 cells [2]; HCT-116, normoxia, 15 µM): 41.9±1.7%
G2/M (%) (HCT-116 cells [2]; HCT-116, normoxia, 15 µM): 33.1% and 33.1±3.7%
S (%) (HCT-116 cells [2]; HCT-116, normoxia, 15 µM): 21.9±2.4%
G1 (%) (HCT-116 cells [2]; HCT-116, normoxia, 30 µM): 35.3% and 35.3±1.4%
G2/M (%) (HCT-116 cells [2]; HCT-116, normoxia, 30 µM): 39.1% and 39.1±4.0%
S (%) (HCT-116 cells [2]; HCT-116, normoxia, 30 µM): 22.1±2.9%
Sub-G1 (%) (HCT-116 cells [2]; HCT-116, normoxia, 30 µM): 3.2±0.5%
increase of ROS relative to control medium (HCT-116 cells [3]; HCT-116, hypoxia, 15 µM): 6 fold
increase of ROS relative to control medium (HCT-116 cells [3]; HCT-116, hypoxia, 30 µM): 10.5 fold
increase of ROS relative to control medium (HCT-116 cells [3]; HCT-116, normoxia, 15 µM): 1.5 fold
increase of ROS relative to control medium (HCT-116 cells [3]; HCT-116, normoxia, 30 µM): 2 fold
level of active caspase 3/7 ([4]; HCT-116, hypoxia, solvent control 7%): about 41%
effect on level of active caspase 3/7 ([4]; HCT-116, normoxia): no apparent effect
expression of γ-H2AX (γ-H2AX in HCT-116 cells; HCT-116, hypoxia, solvent control 4%): around 30%
effect on expression of γ-H2AX (γ-H2AX in HCT-116 cells; HCT-116, normoxia): no significant effect
cleaved PARP [5]: approximately 10%
cells expressing both γ-H2AX and cleaved PARP (upper right quadrant) ([6]; HCT-116, hypoxia): 1.9%
cells expressing both γ-H2AX and cleaved PARP (upper right quadrant) ([6]; HCT-116, normoxia): 0.1%
